# Data published in PMC8313742 (Molecular Metabolism, 2021).
# Columns and labels:
# AMY3R cell line = assay type: binding, human; details: competition with […] 125I-sCT, AMY3R cells, triplicates
# [1] = tested on: obese male Sprague Dawley rats (HFD); experiment: Acute food intake and body weight after single s.c. injection; assay type: in vivo, rat; details: HFD SD rats; for body weight change after single injection: single s.c. 3 nmol/kg, 96-hour profile, n = 4
# In short: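 Male Sprague Dawley rats on 60 kcal% fat diet from 5–6 weeks of age were used when obese (>500 g). They were allocated by body weight and given a single s.c. injection at time 0. Food intake and body weight were recorded daily for 96–144 h. tAUC (0–96 h) was calculated. n = 4–10 per group. One-way ANOVA with Tukey versus vehicle; mean ± SEM.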
# HFD Sprague Dawley rats = experiment: Chronic 4-week study in high-fat diet-fed Sprague Dawley rats; assay type: in vivo, rat; details: for tAUC, BW / tAUC, FI / Epididymal AT / Inguinal AT / Perirenal AT: 4 weeks, n = 6, mean ± SEM; for Epididymal AT / Inguinal AT / Perirenal AT: study end
# In short: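 Male Sprague Dawley rats fed 60 kcal% fat diet from 5–6 weeks old for 20 weeks were randomized by body weight (n = 6). Dosing was s.c. saline or test compound q.3.d. for 4 weeks. Body weight and food intake were taken daily, and tAUC calculated. Terminal OGTT (2 g/kg, 4 mL/kg p.o.) was run after 14-h fast, 24 h post-dose, with glucose iAUC. Epididymal, perirenal and inguinal fat were weighed.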
# [2] = tested on: Zucker diabetic fatty (fa/fa; ZDF) rats; experiment: 8-week intervention study in ZDF rats; assay type: in vivo, rat; details: for tAUC, BW / tAUC, FI / Epididymal AT / Inguinal AT / Perirenal AT: n = 10, mean ± SEM; for Epididymal AT / Inguinal AT / Perirenal AT: study end; for HbA1c levels compared to vehicle / OGTT blood glucose iAUC compared to vehicle: KBP-066 […] q.d.; for HbA1c levels compared to vehicle: KBP-066A 1.5 and 3 nmol/kg q.3.d.; for vehicle-corrected reduction in HbA1c at the end of the study: dose not given; for OGTT blood glucose iAUC compared to vehicle: OGTT 1 g/kg after seven weeks, KBP-066A 0.75 and 3 nmol/kg q.3.d.
# [3] = target: T1, Amylin 3 receptor (AMY3R; CHO K1 CALCR RAMP3) (Homo sapiens, UniProt O60896+P30988); experiment: PathHunter β-arrestin recruitment reporter assay, amylin receptor; assay type: cell-based; details: 10% FBS (Table S1)
# T1 sequence (P30988 25-474): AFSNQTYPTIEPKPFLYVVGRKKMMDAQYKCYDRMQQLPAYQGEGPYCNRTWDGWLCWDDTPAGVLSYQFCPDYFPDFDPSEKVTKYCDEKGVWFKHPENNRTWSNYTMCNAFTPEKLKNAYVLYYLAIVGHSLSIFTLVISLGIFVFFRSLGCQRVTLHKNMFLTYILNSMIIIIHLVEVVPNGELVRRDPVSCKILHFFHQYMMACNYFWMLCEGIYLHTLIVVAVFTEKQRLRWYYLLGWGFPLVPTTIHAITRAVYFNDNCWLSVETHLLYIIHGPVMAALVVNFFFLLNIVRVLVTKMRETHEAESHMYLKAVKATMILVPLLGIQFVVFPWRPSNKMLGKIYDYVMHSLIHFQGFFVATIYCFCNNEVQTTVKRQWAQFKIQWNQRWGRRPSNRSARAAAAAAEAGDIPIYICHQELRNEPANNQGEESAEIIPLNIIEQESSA
# T1 sequence (O60896 24-148 partner): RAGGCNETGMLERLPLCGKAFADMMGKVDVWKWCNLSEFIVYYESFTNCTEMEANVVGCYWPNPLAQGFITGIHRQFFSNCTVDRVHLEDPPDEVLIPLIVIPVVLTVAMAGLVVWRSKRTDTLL
# [4] = tested on: obese male Sprague Dawley rats (HFD); experiment: Acute gastric emptying rate; assay type: in vivo, rat; details: plasma acetaminophen, n = 8
# In short: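 Obese HFD-fed male Sprague Dawley rats were fasted overnight, then given s.c. test compound plus oral glucose bolus and acetaminophen at time 0. Tail-vein EDTA blood was taken at 0, 30, 60, 120 and 240 min. Plasma acetaminophen by ELISA served as gastric emptying estimate, expressed as % of vehicle. n = 8. One-way ANOVA/Tukey at 60 and 240 min; Kruskal–Wallis/Dunn at 30 and 120 min.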
# [5] = single s.c. 36 nmol/kg, n = 6-10
# [6] = 0.75 nmol/kg s.c. q.3.d., 8 weeks
substance,measurement,setting,value
Ac-CSNLSTCXLGKLSQDLHRLQTYPKTDVGANAP-NH2 [KBP-066A],change of IC50 in 2% HSA compared to 0.01% HSA,AMY3R cell line,100 fold
same,effect on food intake and body weight,"[1]; single s.c. 0.5 nmol/kg (lowest dose), n = 6-10",only had a minor effect on both parameters
same,body weight change after single injection,[1],still markedly reduced even 96 h post-injection
same,duration of effect on body weight,[1]; [5],144 h
same,duration of effect on food intake,[1]; [5],120 h
same,"tAUC, BW",HFD Sprague Dawley rats; 1 nmol/kg s.c. q.3.d.,2584 ± 7∗∗∗ g∗days^−1
same,"tAUC, FI",HFD Sprague Dawley rats; 1 nmol/kg s.c. q.3.d.,617 ± 10∗∗∗ g∗days^−1
same,Epididymal AT,HFD Sprague Dawley rats; 1 nmol/kg s.c. q.3.d.,4.4 ± 1.0 g
same,Inguinal AT,HFD Sprague Dawley rats; 1 nmol/kg s.c. q.3.d.,2.8 ± 0.3 g
same,Perirenal AT,HFD Sprague Dawley rats; 1 nmol/kg s.c. q.3.d.,3.5 ± 0.9 g
same,"tAUC, BW",HFD Sprague Dawley rats; 2 nmol/kg s.c. q.3.d.,2452 ± 6∗∗∗¤ g∗days^−1
same,"tAUC, FI",HFD Sprague Dawley rats; 2 nmol/kg s.c. q.3.d.,518 ± 6∗∗∗¤¤¤ g∗days^−1
same,Epididymal AT,HFD Sprague Dawley rats; 2 nmol/kg s.c. q.3.d.,3.9 ± 1.1 g
same,Inguinal AT,HFD Sprague Dawley rats; 2 nmol/kg s.c. q.3.d.,1.9 ± 0.5 g
same,Perirenal AT,HFD Sprague Dawley rats; 2 nmol/kg s.c. q.3.d.,2.7 ± 0.7∗∗ g
same,"tAUC, BW",HFD Sprague Dawley rats; 4 nmol/kg s.c. q.3.d.,2458 ± 8∗∗∗ g∗days^−1
same,"tAUC, FI",HFD Sprague Dawley rats; 4 nmol/kg s.c. q.3.d.,532 ± 10∗∗∗¤¤ g∗days^−1
same,Epididymal AT,HFD Sprague Dawley rats; 4 nmol/kg s.c. q.3.d.,4.2 ± 1.2 g
same,Inguinal AT,HFD Sprague Dawley rats; 4 nmol/kg s.c. q.3.d.,2.9 ± 1.4 g
same,Perirenal AT,HFD Sprague Dawley rats; 4 nmol/kg s.c. q.3.d.,2.8 ± 1.0∗∗ g
same,OGTT glucose iAUC compared to vehicle,"HFD Sprague Dawley rats; OGTT after four weeks, KBP-066A 1, 2, 4 nmol/kg q.3.d.",not statistically significant compared to vehicle
same,effect on fasting blood glucose levels,"[2]; 0.75 nmol/kg q.3.d. (lowest dose), 8 weeks",minor
same,"tAUC, BW",[2]; [6],6180 ± 67 g∗days^−1
same,"tAUC, FI",[2]; [6],3815 ± 135∗∗¤ g∗days^−1
same,Epididymal AT,[2]; [6],3.7 ± 0.1 g
same,Inguinal AT,[2]; [6],4.8 ± 0.4 g
same,Perirenal AT,[2]; [6],6.0 ± 0.3 g
same,fasting blood glucose levels (tAUC) compared to KBP-066 q.d.,"[2]; 3 nmol/kg q.3.d. (highest dose), 8 weeks",significantly improved
same,"tAUC, BW","[2]; 3 nmol/kg s.c. q.3.d., 8 weeks",6409 ± 122 g∗days^−1
same,"tAUC, FI","[2]; 3 nmol/kg s.c. q.3.d., 8 weeks",2898 ± 61∗∗∗ g∗days^−1
same,Epididymal AT,"[2]; 3 nmol/kg s.c. q.3.d., 8 weeks",4.7 ± 0.2 g
same,Inguinal AT,"[2]; 3 nmol/kg s.c. q.3.d., 8 weeks",6.3 ± 0.7 g
same,Perirenal AT,"[2]; 3 nmol/kg s.c. q.3.d., 8 weeks",6.7 ± 0.4 g
same,plasma insulin (tAUC) compared to KBP-066 q.d.,"[2]; 8 weeks, 3 nmol/kg q.3.d.",significantly preserved plasma insulin at higher levels
same,HbA1c levels compared to vehicle,[2]; 8 weeks,significantly improved
same,vehicle-corrected reduction in HbA1c at the end of the study,[2]; 8 weeks,46%
same,OGTT blood glucose iAUC compared to vehicle,[2],significantly reduced
Ac-CSNLSTCXLGRLSQDLHRLQTYPKTDVGANAP-NH2 [KBP-066],fold lower EC50 than KBP-066A for the AMYR,[3],eight-fold
same,change of IC50 in 2% HSA compared to 0.01% HSA,AMY3R cell line,not affected by the difference in HSA concentration
same,body weight change after single injection,[1],completely returned to the baseline after 72 h
same,gastric emptying rate at 30 min,"[4]; […] s.c., overnight fasted rats",reduced the gastric emptying rate
same,gastric emptying rate at 60 and 120 min,[4]; both doses 0.75 and […] s.c.,significantly did so
same,HbA1c levels compared to vehicle,[2]; 8 weeks,significantly improved
same,vehicle-corrected reduction in HbA1c at the end of the study,[2]; 8 weeks,31%
same,OGTT blood glucose iAUC compared to vehicle,[2],significantly reduced
